This note sets out measurements from ChEMBL document CHEMBL1126183, “Synthesis and biological studies of unsaturated acyclonucleoside analogues of S-adenosyl-L-homocysteine hydrolase inhibitors” (J Med Chem, 1992).

For data set [1], the system named is CCRF-CEM. Description: In vitro inhibition leukemia CCRF-CEM cell line. The data set is classed as functional, Homo sapiens. The method in brief: (§1)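 NCI 60-cell-line human tumor screen. Cells were grown 24 h after plating, then exposed 48 h to compound at 10⁻⁴, 10⁻⁵, 10⁻⁶, 10⁻⁷ and 10⁻⁸ M. Growth effect (percent inhibition or kill) was read spectrophotometrically by sulforhodamine B protein staining.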

Data set [2] has as its system CCRF-CEM. Description: In vitro inhibition leukemia CCRF-CEM cell line growth. The format is functional, Homo sapiens. The essentials:
as §1

The subject of data set [3] is LXFL 529. Description: In vitro inhibition lung LXFL529 cell line. The data set is classed as functional, Homo sapiens. The method in brief: as §1
Data set [4] deals with LXFL 529. Nature of the data set: In vitro inhibition lung LXFL529 cell line growth. The data set is classed as functional, Homo sapiens. The method in brief:
as §1

For data set [5], the system named is NCI-H522. Description: In vitro inhibition lung […] cell line. The format is functional, Homo sapiens. The method in brief: as §1
Data set [6] relates to NCI-H522. Description: In vitro inhibition lung […] cell line growth. The data set is classed as functional, Homo sapiens. The method in brief:
as §1

In data set [7] the test system is SNB-75. Nature of the data set: In vitro inhibition CNS SNB-75 cell line. The format is functional, Homo sapiens. The method in brief:
as §1

The subject of data set [8] is UO-31. Nature of the data set: In vitro inhibition renal UO-31 cell line. The data set is classed as functional, Homo sapiens. The method in brief: as §1
The subject of data set [9] is UO-31. Nature of the data set: In vitro inhibition renal UO-31 cell line growth. The format is functional, Homo sapiens. The essentials:
as §1

For data set [10], the system named is Mus musculus. Description: Mean biodistribution and elimination data in thyroid was reported 1 hr after administering compound intravenously in tumor-bearing female BALB-C mice. The data set is classed as ADME, organism-based, Thyroid gland. Particulars: in vivo, iv. The essentials: (§2)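 Female Balb-C mice bearing Line-1 spontaneous lung carcinoma were used 1 week after inoculation of 10⁶ cells. The iodine-125-labeled compound was given in normal saline, filter-sterilized, by lateral tail vein injection under ether anesthesia. At set times the mice were killed and the organs excised, rinsed, blotted and weighed. Activity was gamma-counted and reported as percent injected dose/gram tissue; thyroid was reported as percent injected dose/tissue.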

The subject of data set [11] is Mus musculus. Description: Mean biodistribution and elimination data in thyroid was reported 24 hr after administering compound intravenously in tumor-bearing female BALB-C mice. The format is ADME, organism-based, Thyroid gland. Conditions: in vivo, iv. The essentials:
as §2

In data set [12] the test system is Mus musculus. Description: Mean biodistribution and elimination data in thyroid was reported 4 hr after administering compound intravenously in tumor-bearing female BALB-C mice. Conditions: in vivo, iv. The format is ADME, organism-based, Thyroid gland. The method in brief: as §2
In data set [13] the test system is Mus musculus. Nature of the data set: Mean biodistribution and elimination data in urine was reported 24 h after administering compound intravenously in tumor-bearing female BALB-C mice. The format is ADME, organism-based. Particulars: in vivo, iv. The essentials:
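Tumor-bearing female Balb-C mice (Line-1 lung carcinoma) received the ¹²⁵I-labeled compound in normal saline by tail vein injection under ether anesthesia. Urine radioactivity was gamma-counted and expressed as percent injected dose per total sample. Urine was also analyzed by TLC (solvent E) using UV and radioscanning.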

Data set [14] concerns Mus musculus. Description: Mean biodistribution and elimination data in blood was reported 1 h after administering compound intravenously in tumor-bearing female BALB-C mice. The data set is classed as ADME, organism-based. Particulars: in vivo, iv. The essentials:
as §2

In data set [15] the test system is Mus musculus. Nature of the data set: Mean biodistribution and elimination data in blood was reported 24 hr after administering compound intravenously in tumor-bearing female BALB-C mice. The format is ADME, organism-based. Particulars: in vivo, iv. The essentials:
as §2

For data set [16], the system named is Mus musculus. Nature of the data set: Mean biodistribution and elimination data in blood was reported 4 hr after administering compound intravenously in tumor-bearing female BALB-C mice. The format is ADME, organism-based. Particulars: in vivo, iv. The method in brief: as §2
Data set [17] concerns Mus musculus. Description: Mean biodistribution and elimination data in kidney was reported 1 hr after administering compound intravenously in tumor-bearing female BALB-C mice. The data set is classed as ADME, organism-based. Conditions: in vivo, iv. The method in brief: as §2
Data set [18] concerns Mus musculus. Description: Mean biodistribution and elimination data in kidney was reported 24 hr after administering compound intravenously in tumor-bearing female BALB-C mice. The format is ADME, organism-based. Conditions: in vivo, iv. The method in brief:
as §2

For data set [19], the system named is Mus musculus. Nature of the data set: Mean biodistribution and elimination data in kidney was reported 4 hr after administering compound intravenously in tumor-bearing female BALB-C mice. The format is ADME, organism-based. Conditions: in vivo, iv. The essentials: as §2
Data set [20] has as its system Mus musculus. Description: Mean biodistribution and elimination data in liver was reported 1 hr after administering compound intravenously in tumor-bearing female BALB-C mice. Conditions: in vivo, iv. The format is ADME, organism-based. The essentials: as §2
For data set [21], the system named is Mus musculus. Nature of the data set: Mean biodistribution and elimination data in liver was reported 24 h after administering compound intravenously in tumor-bearing female BALB-C mice. The format is ADME, organism-based. Particulars: in vivo, iv. The method in brief: as §2
Data set [22] has as its system Mus musculus. Description: Mean biodistribution and elimination data in liver was reported 4 hr after administering compound intravenously in tumor-bearing female BALB-C mice. The data set is classed as ADME, organism-based. Particulars: in vivo, iv. The essentials:
as §2

Data set [23] deals with Mus musculus. Description: Mean biodistribution and elimination data in lung was reported 1 hr after administering compound intravenously in tumor-bearing female BALB-C mice. The data set is classed as ADME, organism-based. Conditions: in vivo, iv. The essentials:
as §2

Data set [24] has as its system Mus musculus. Nature of the data set: Mean biodistribution and elimination data in lung was reported 24 hr after administering compound intravenously in tumor-bearing female BALB-C mice. The data set is classed as ADME, organism-based. Conditions: in vivo, iv. The essentials: as §2
Data set [25] has as its system Mus musculus. Nature of the data set: Mean biodistribution and elimination data in lung was reported 4 hr after administering compound intravenously in tumor-bearing female BALB-C mice. The format is ADME, organism-based. Particulars: in vivo, iv. The essentials: as §2
The subject of data set [26] is Mus musculus. Nature of the data set: Mean biodistribution and elimination data in tumoe was reported 24 h after administering compound intravenously in tumor-bearing female BALB-C mice. The data set is classed as ADME, organism-based. Particulars: in vivo, iv. The essentials:
as §2

In data set [27] the test system is Mus musculus. Nature of the data set: Mean biodistribution and elimination data in tumor was reported 1 hr after administering compound intravenously in tumor-bearing female BALB-C mice. The data set is classed as ADME, organism-based. Particulars: in vivo, iv. The method in brief:
as §2

Data set [28] deals with Mus musculus. Description: Mean biodistribution and elimination data in tumor was reported 4 hr after administering compound intravenously in tumor-bearing female BALB-C mice. The data set is classed as ADME, organism-based. Particulars: in vivo, iv. The essentials:
as §2

For data set [29], the system named is HOP-18. Description: In vitro inhibition lung HOP-18 cell line. The format is functional, Homo sapiens. The method in brief: as §1
Data set [30] has as its system SNB-75. Nature of the data set: In vitro inhibition CNS SNB-75 cell line growth. The format is functional, Homo sapiens. The essentials:
as §1

In data set [31] the test system is HOP-18. Description: In vitro inhibition lung HOP-18 cell line growth. The data set is classed as functional, Homo sapiens. The essentials: as §1
The test system of another data set is DMS-114. Description: In vitro inhibition of lung DMS 114 cell line. The data set is classed as functional, Homo sapiens. The essentials:
as §1

For data set [32], the system named is K562. Nature of the data set: In vitro inhibition of leukemia K-562 cell line. The data set is classed as functional, Homo sapiens. The essentials: as §1
Data set [33] relates to K562. Nature of the data set: In vitro inhibition of leukemia K-562 cell line. The format is functional, Homo sapiens. The method in brief:
as §1

Another data set deals with MOLT-4. Nature of the data set: In vitro inhibition of Leukemia Molt-4 cell line. The data set is classed as functional, Homo sapiens. The method in brief: as §1
Another data set deals with SR. Description: In vitro inhibition of leukemia SR cell line. The data set is classed as functional, Homo sapiens. The method in brief: as §1
The next data set deals with LOX IMVI. Description: In vitro inhibition of melanoma […] cell line. The data set is classed as functional, Homo sapiens. The method in brief: as §1

On to `C#CCOCn1cnc2c(Sc3c([N+](=O)[O-])ncn3C)ncnc21`, for which the Cell growth is given as 50% in the data set on CCRF-CEM [1]; 37% with LXFL 529 [3]; 32% in the data set with NCI-H522 [5]; -14% in the data set with SNB-75 [7]; 48% with UO-31 [8]. Besides, the Inhibition (in general, the change of the read-out against control, counted positive when it falls) with CCRF-CEM [2] came out at 50%; with LXFL 529 [4] it was 63%; in the data set on NCI-H522 [6], 68%; in the data set on UO-31 [9] it was 52%.
As for `Nc1ncnc2c1ncn2COC/C=C/I`, the values for the ID/thyroid in the data set on Mus musculus [10], in the data set with Mus musculus [11] and in the data set on Mus musculus [12] were 1.29%, 3.49% and 3.61%, respectively. For the same compound, the ID/animal in the data set with Mus musculus [13] came out at 94.36%. In addition, the ID/g with Mus musculus [14] is recorded as 3.15%; in the data set with Mus musculus [15], 0.34%; in the data set on Mus musculus [16] it was 1.33%; with Mus musculus [17], 3.68%; with Mus musculus [18] it was 0.2%; in the data set with Mus musculus [19], 1%. Moreover, the ID/g in the data set with Mus musculus [20] was 3.4%; in the data set on Mus musculus [21] it was 0.33%; with Mus musculus [22], 1.34%; with Mus musculus [23], 3.41%; in the data set on Mus musculus [24], 0.35%; in the data set with Mus musculus [25], 1.3%. Moreover, the ID/g in the data set with Mus musculus [26] is recorded as 0.06%; in the data set with Mus musculus [27], 1.5%; in the data set on Mus musculus [28], 0.6%. In addition, the Cell growth in the data set on CCRF-CEM [1] worked out at 47.4%; in the data set on HOP-18 [29], 21.2%; in the data set with SNB-75 [7], 25.2%. For the same compound, the Inhibition with CCRF-CEM [2] stood at 52.6%; in the data set with SNB-75 [30], 74.8%; in the data set with HOP-18 [31], 78.8%.
As to `C#CCOCn1cnc2c(S)ncnc21`, the Cell growth with SNB-75 [7] is 0%. In addition, the Inhibition in the data set with SNB-75 [30] is given as 100%.
With `C#CCOCn1cnc2c(Cl)ncnc21`, the Cell growth with DMS-114 worked out at 21%; in the data set with K562 [32], 34.8%; in the data set with MOLT-4, 40.7%; with SR, 38.4%; in the data set on LOX IMVI it was 33.5%. The Inhibition is recorded as 79% in the data set on DMS-114; 65.2% with K562 [33]; 59.3% in the data set with MOLT-4; 61.6% in the data set on SR; 66.5% in the data set on LOX IMVI.
